# Legend:
# KB = assay: Antiproliferative activity against human KB cells after 48 hrs by MTT assay; assay type: functional, cell-based
# Outline: (§1)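 Cells seeded at 7 × 10³/well and grown for 24 h. Exponentially growing cells were then exposed for 48 h to final concentrations of 0.1–100. MTT was added for 4 h, followed by 10% SDS in 0.01 N HCl at 37 °C for 18 h, and absorbance was read at 570 nm. Survival was expressed as % of untreated cells. IC50 was taken from six-well replicates in at least two independent experiments.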
# [1] = Antiproliferative activity against human L02 cells after 48 hrs by MTT assay; assay type: cell-based; conditions: L02, 48 h; outline: as §1
SMILES,IC50 (KB),IC50 [1]
CN(C)C(=O)N(CCCN1CCOCC1)Cc1cc(Br)ccc1O,9 µM,86 µM
CCOC(=O)N1CCC(N(Cc2ccc(O)cc2)C(=O)N(C)C)CC1,48.6 µM,
CN(C)C(=O)N(Cc1ccco1)Cc1cc(Br)ccc1O,32.8 µM,
CCOC(=O)N1CCC(N(Cc2cc([N+](=O)[O-])ccc2O)C(=O)N(C)C)CC1,24.2 µM,
CN(C)C(=O)N(Cc1ccc([N+](=O)[O-])cc1)Cc1ccco1,17.5 µM,
CCOC(=O)N1CCC(N(Cc2ccc([N+](=O)[O-])cc2)C(=O)N(C)C)CC1,16.4 µM,
CN(C)C(=O)N(Cc1ccco1)Cc1cc(Cl)ccc1O,49.5 µM,
CN(C)C(=O)N(CCN1CCOCC1)Cc1cc(Br)ccc1O,7.3 µM,21 µM
CN(C)C(=O)N(Cc1cccc([N+](=O)[O-])c1)Cc1ccco1,23.8 µM,
CCOC(=O)N1CCC(N(Cc2cccc([N+](=O)[O-])c2)C(=O)N(C)C)CC1,15.6 µM,
CN(C)C(=O)N(Cc1ccc(O)cc1)Cc1ccco1,52.1 µM,
CN(C)C(=O)N(Cc1ccco1)Cc1cc([N+](=O)[O-])ccc1O,20.8 µM,
CCOC(=O)N1CCC(N(Cc2cc(Cl)ccc2O)C(=O)N(C)C)CC1,25.7 µM,
CCOC(=O)N1CCC(N(Cc2cc(Br)ccc2O)C(=O)N(C)C)CC1,24.6 µM,

# Compounds with a lower IC50 (KB), results first:
IC50 (KB),SMILES,IC50 [1]
0.09 µM,CN(C)C(=O)N(CCN1CCOCC1)Cc1cccc([N+](=O)[O-])c1,155 µM
4.25 µM,CN(C)C(=O)N(CCN1CCOCC1)Cc1ccc(O)cc1,81 µM
1.75 µM,CN(C)C(=O)N(CCCN1CCOCC1)Cc1cc(Cl)ccc1O,81 µM
3.3 µM,CN(C)C(=O)N(CCCN1CCOCC1)Cc1cc([N+](=O)[O-])ccc1O,125 µM
0.17 µM,CN(C)C(=O)N(CCCN1CCOCC1)Cc1cccc([N+](=O)[O-])c1,134 µM
0.75 µM,CN(C)C(=O)N(CCN1CCOCC1)Cc1ccc([N+](=O)[O-])cc1,65 µM
2.24 µM,CN(C)C(=O)N(CCN1CCOCC1)Cc1cc(Cl)ccc1O,82 µM
2.88 µM,CN(C)C(=O)N(CCCN1CCOCC1)Cc1ccc(O)cc1,109 µM
4.8 µM,CN(C)C(=O)N(CCN1CCOCC1)Cc1cc([N+](=O)[O-])ccc1O,26 µM
0.52 µM,CN(C)C(=O)N(CCCN1CCOCC1)Cc1ccc([N+](=O)[O-])cc1,85 µM
0.42 µM,COc1cc([C@@H]2c3cc4c(cc3[C@@H](O[C@@H]3O[C@@H]5CO[C@@H](C)O[C@H]5[C@H](O)[C@H]3O)[C@H]3COC(=O)[C@H]23)OCO4)cc(OC)c1O [ETOPOSIDE],13 µM
